Source: ChEMBL document CHEMBL3232989, “First identification of boronic species as novel potential inhibitors of the Staphylococcus aureus NorA efflux pump” (J Med Chem, 2014)
Values after ≈ are worked out from the molar mass of the structure shown.

What was measured:
[1] = target: T1, Quinolone resistance protein NorA (Staphylococcus aureus) (UniProt P0A0J7); experiment: Inhibition of NorA in fluoroquinolone-resistant Staphylococcus aureus 1199B assessed as potentiation of 4 ug/ml of ciprofloxacin MIC at 100 ug/ml after 24 hrs by microdilution method
T1 sequence (whole entry): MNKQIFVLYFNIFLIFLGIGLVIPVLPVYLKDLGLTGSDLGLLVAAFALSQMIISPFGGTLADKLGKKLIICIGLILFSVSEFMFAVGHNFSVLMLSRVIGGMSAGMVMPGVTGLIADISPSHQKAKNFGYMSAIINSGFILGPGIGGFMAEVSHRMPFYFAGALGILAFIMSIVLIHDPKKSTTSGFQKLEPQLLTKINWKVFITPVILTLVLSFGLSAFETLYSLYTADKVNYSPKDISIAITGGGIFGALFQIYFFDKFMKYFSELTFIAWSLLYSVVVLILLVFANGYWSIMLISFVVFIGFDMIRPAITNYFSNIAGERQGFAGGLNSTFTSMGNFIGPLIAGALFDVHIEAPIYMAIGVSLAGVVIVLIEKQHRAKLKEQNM
Outline: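 Combination with ciprofloxacin 4 μg/mL (MIC/4) against SA-1199B in MH broth microdilution, 10^6 CFU/mL, 24 h at 37 °C, read at 620 nm and visually. Compounds are first screened at 100 μg/mL; actives are 2-fold serially diluted. MMC4 is the lowest inhibitor concentration giving antibacterial activity with subinhibitory ciprofloxacin. Duplicates.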

[2] = test system: Staphylococcus aureus; experiment: Toxicity in Staphylococcus aureus ATCC 25923 after 24 hrs by microdilution method; assay type: organism-based
Outline: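 Mueller–Hinton broth microdilution; inoculum from frozen culture grown 18 h at 37 °C, 10^6 CFU/mL per well. Compounds (10 mg/mL DMSO stock) in 2-fold serial dilutions, highest 128 mg/L, first screened at 100 μg/mL. MIC = complete growth inhibition after 24 h at 37 °C, read at 620 nm and visually; duplicate; ampicillin control.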

[3] = test system: Staphylococcus aureus; experiment: Toxicity in fluoroquinolone-resistant Staphylococcus aureus 1199B expressing NorA after 24 hrs by microdilution method; assay type: organism-based; conditions: in vitro
Outline: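 Broth microdilution in Mueller–Hinton broth, 10^6 CFU/mL per well from an 18 h 37 °C culture. Compounds come from 10 mg/mL DMSO stocks as 2-fold serial dilutions, top 128 mg/L. Plates run 24 h at 37 °C and are read at 620 nm and visually. MIC is the lowest concentration with complete growth inhibition. Duplicates; 2-fold variance accepted.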

[4] = test system: Staphylococcus aureus; experiment: Toxicity in Staphylococcus aureus ATCC 25923 at 100 ug/ml after 24 hrs by microdilution method; assay type: organism-based
Outline: (§1)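 Single-point screen at 100 μg/mL of compound alone in MH broth microdilution, 10^6 CFU/mL, 24 h at 37 °C. Growth is read at 620 nm and visually, giving percent growth inhibition. Compounds inhibiting more than 90% then go to MIC determination. Duplicates.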

[5] = test system: Staphylococcus aureus; experiment: Toxicity in fluoroquinolone-resistant Staphylococcus aureus 1199B expressing NorA at 100 ug/ml after 24 hrs by microdilution method; assay type: organism-based; outline: as §1

Row | SMILES | Activity [1] [µg/mL] | MIC [2] | MIC [3] | growth inhibition (GI) [4] [%] | growth inhibition (GI) [5] [%]
1 | O=C(O)c1ccccc1Cl | 64 | >= 64 ug ml-1 | 128 µg/mL (≈ 818 µM) | – | –
2 | OB(O)c1cccnc1Cl | > 128 | >= 64 ug ml-1 | – | < 90 | < 90
3 | CC(C)(O)C(C)(C)OB(OC(C)(C)C(C)(C)O)c1ccncc1Cl | > 128 | >= 64 ug ml-1 | – | < 90 | < 90
4 | O=C(O)c1ccc(B(O)O)cc1 | > 128 | >= 64 ug ml-1 | – | < 90 | < 90
5 | CC(C)(O)C(C)(C)OB(OC(C)(C)C(C)(C)O)c1ccc(NCc2ccccc2)nc1 | 128 | >= 64 ug ml-1 | – | < 90 | < 90
6 | CSc1ccc(B(OC(C)(C)C(C)(C)O)OC(C)(C)C(C)(C)O)cn1 | > 128 | >= 64 ug ml-1 | – | < 90 | < 90
7 | CC(C)(O)C(C)(C)OB(OC(C)(C)C(C)(C)O)c1cccnc1F | > 128 | >= 64 ug ml-1 | – | < 90 | < 90
8 | Oc1ccccc1Br | 128 | >= 64 ug ml-1 | > 128 µg/mL | – | –
9 | OB(O)c1ccccc1 [PHENYLBORONIC ACID] | 32 | >= 64 ug ml-1 | – | < 90 | < 90
10 | CC(C)(O)C(C)(C)OB(OC(C)(C)C(C)(C)O)c1ccc(Cl)nc1 | 128 | >= 64 ug ml-1 | – | < 90 | < 90
11 | CCOc1ncccc1B(O)O | > 128 | >= 64 ug ml-1 | – | < 90 | < 90
12 | CCOC(=O)c1ccccc1B(O)O | > 128 | >= 64 ug ml-1 | – | < 90 | < 90
13 | F[B-](F)(F)c1cccnc1.[K+] | > 128 | >= 64 ug ml-1 | – | < 90 | < 90
14 | CC(C)(O)C(C)(C)OB(OC(C)(C)C(C)(C)O)c1ccncc1Br | > 128 | >= 64 ug ml-1 | – | < 90 | < 90
15 | CC(C)(O)C(C)(C)OB(OC(C)(C)C(C)(C)O)c1ccncc1F | > 128 | >= 64 ug ml-1 | – | < 90 | < 90
16 | CC(C)[Si](Oc1ncc(B2OC(C)(C)C(C)(C)O2)o1)(C(C)C)C(C)C | > 128 | >= 64 ug ml-1 | – | < 90 | < 90
17 | CCOc1ccc(B(OC(C)(C)C(C)(C)O)OC(C)(C)C(C)(C)O)cn1 | 128 | >= 64 ug ml-1 | – | < 90 | < 90
18 | Cc1cccc(C)c1B(O)O | > 128 | >= 64 ug ml-1 | – | < 90 | < 90
19 | OB(O)c1cc(Cl)ncc1Cl | 64 | >= 64 ug ml-1 | – | < 90 | < 90
20 | Cn1c(B2OC(C)(C)C(C)(C)O2)cnc1Cl | 128 | >= 64 ug ml-1 | – | < 90 | < 90
21 | CC(C)(C)OC(=O)n1cccc1B(O)O | > 128 | >= 64 ug ml-1 | – | < 90 | < 90
22 | OCc1ccc(OCc2ccccc2)nc1 | > 34 | – | >= 128 ug ml-1 | – | –
23 | Cc1cc(B(OC(C)(C)C(C)(C)O)OC(C)(C)C(C)(C)O)cnc1N1CCOCC1 | 32 | >= 64 ug ml-1 | – | < 90 | < 90
24 | OB(O)c1ccnc(F)c1 | > 128 | >= 64 ug ml-1 | – | < 90 | < 90
25 | OB(O)c1ccc(F)nc1 | 32 | >= 64 ug ml-1 | – | < 90 | < 90
26 | CCc1ccc(B(OC(C)(C)C(C)(C)O)OC(C)(C)C(C)(C)O)cc1 | 32 | >= 64 ug ml-1 | – | < 90 | < 90
27 | Cc1cc(B(O)O)c(C)s1 | 16 | >= 64 ug ml-1 | – | < 90 | < 90
